One experiment has as its target Adenosine receptor A2a (Homo sapiens, UniProt P29274). Kind of experiment: Displacement of [3H]ZM241385 from human AA2AR expressed in HEK293T cells after 2 hrs by liquid scintillation counter. Format: cell-based, HEK-293T. A digest of the protocol: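 Membranes of HEK293T cells stably expressing AA2AR (40 µg protein) incubated with 1.7 nM (final) [3H]ZM241385 in 50 mM Tris·HCl pH 7.4, 2 h at 25 °C with shaking. Nonspecific binding defined with 100 µM CGS21680. Filtered over GF/B, washed three times with ice-cold buffer. Compounds giving ≥50% inhibition at 10 µM went to concentration-response curves. pKi values, n=3 in duplicate.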
Background: Loss of bound radioactivity is the signal in a displacement assay; it reports binding, not function.

Experiment [1] has as its target Beta-2 adrenergic receptor (Homo sapiens, UniProt P07550). Kind of experiment: Displacement of [3H]dihydroalprenolol from human ADRB2 expressed in HEK293T cells after 1 hr by liquid scintillation counter. Format: cell-based, HEK-293T. The essentials:
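HEK293T cells transiently transfected with ADRB2 using PEI, harvested 48 h later for membranes. Membranes incubated at room temperature for 1 h with 1 nM [3H]-dihydroalprenolol in HEPES pH 7.4 with CaCl2, MgCl2, NaCl and 0.5% BSA. Filtered on GF/C presoaked in PEI, washed with ice-cold buffer plus 500 mM NaCl. Compounds giving ≥50% inhibition at 10 µM went to concentration-response curves. Ki by nonlinear regression, n=3 in triplicate.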

Experiment [2] has as its target Sphingosine 1-phosphate receptor 1 (Homo sapiens, UniProt P21453). Kind of experiment: Induction of beta-arrestin2 recruitment to human S1PR1 expressed in CHOK1 cells after 2 hrs by beta-galactosidase assay. The format is cell-based, CHO-K1. A digest of the protocol:
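PathHunter enzyme-fragment-complementation CHO-K1 S1PR1 β-arrestin cells seeded at 10,000/well in OPTI-MEM and held overnight at 37 °C. Compound added for 2 h at 37 °C, then 1 h at room temperature. Lysed with detection reagent and read by chemiluminescence after 2 h dark. Recruitment referenced to AUY954 (1 µM). Hits with ≥30% recruitment went to dose-response. pEC50, n=1 in triplicate.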
A general note: Recruitment of arrestin is a read-out of receptor activation apart from second messengers.

SMILES strings stand for the structures.

Chain of Sphingosine 1-phosphate receptor 1 (P21453 whole entry, the tested form may be a part): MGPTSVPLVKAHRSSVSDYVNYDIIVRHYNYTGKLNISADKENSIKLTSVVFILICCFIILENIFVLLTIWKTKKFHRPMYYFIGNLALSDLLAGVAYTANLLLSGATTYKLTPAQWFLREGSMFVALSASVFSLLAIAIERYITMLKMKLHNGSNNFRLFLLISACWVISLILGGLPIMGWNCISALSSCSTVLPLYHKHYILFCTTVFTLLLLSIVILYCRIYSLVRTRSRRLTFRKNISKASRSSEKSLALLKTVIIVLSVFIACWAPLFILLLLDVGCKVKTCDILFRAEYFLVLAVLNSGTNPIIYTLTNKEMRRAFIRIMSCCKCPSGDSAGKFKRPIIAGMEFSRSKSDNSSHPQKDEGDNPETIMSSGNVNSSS
Chain of Beta-2 adrenergic receptor (P07550 whole entry): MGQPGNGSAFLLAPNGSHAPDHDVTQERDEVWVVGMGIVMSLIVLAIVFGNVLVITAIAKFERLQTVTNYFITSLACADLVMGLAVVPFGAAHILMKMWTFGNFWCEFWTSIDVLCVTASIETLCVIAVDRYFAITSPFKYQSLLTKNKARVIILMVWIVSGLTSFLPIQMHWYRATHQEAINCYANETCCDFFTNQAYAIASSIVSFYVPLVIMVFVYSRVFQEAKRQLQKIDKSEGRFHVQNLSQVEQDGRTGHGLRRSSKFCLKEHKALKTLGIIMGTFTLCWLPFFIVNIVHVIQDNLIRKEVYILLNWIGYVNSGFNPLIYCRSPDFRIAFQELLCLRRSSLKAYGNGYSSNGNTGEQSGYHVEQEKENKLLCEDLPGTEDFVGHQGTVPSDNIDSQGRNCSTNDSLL
Chain of Adenosine receptor A2a (P29274 whole entry): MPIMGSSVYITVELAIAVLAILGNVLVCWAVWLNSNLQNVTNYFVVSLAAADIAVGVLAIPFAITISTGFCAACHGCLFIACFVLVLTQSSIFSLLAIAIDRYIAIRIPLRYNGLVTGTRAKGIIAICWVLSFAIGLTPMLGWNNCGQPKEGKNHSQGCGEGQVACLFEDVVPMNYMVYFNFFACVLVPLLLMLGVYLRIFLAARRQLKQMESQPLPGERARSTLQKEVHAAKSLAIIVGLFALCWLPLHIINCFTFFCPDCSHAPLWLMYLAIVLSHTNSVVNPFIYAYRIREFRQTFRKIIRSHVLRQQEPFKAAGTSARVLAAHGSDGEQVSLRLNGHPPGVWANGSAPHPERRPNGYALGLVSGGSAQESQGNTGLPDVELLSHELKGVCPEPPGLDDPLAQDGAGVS

Turning to `COc1cc(/C=N/Nc2ncnc3sc4c(c23)CCCC4)ccc1O`, the affinity on Adenosine receptor A2a corresponds to a Ki of 5.01 µM.
On the same count and under the same terms, the figure for `N=C(NC(=O)C(Cc1ccccc1)N1C(=O)c2ccccc2C1=O)Nc1nc2ccccc2o1` (configuration not stated) is 3.98 µM; for `N#CCSc1nc2cc(C(=O)N3CCC(C(N)=O)CC3)ccc2c2nc3ccccc3n12` it is 1 µM.
As to `Cc1ccc(C(C)C)c(OCC(O)CN2CCN(CCO)CC2)c1` (configuration not stated), the Ki (as a rule, the equilibrium dissociation constant of an inhibitor or competing ligand from its target) in experiment [1] is 39.8 µM.
Still for that read-out and setting: as for `CC(=O)c1c(CSc2ccccc2)oc2ccc(O)c(CN(C)C)c12`, the figure is 39.8 µM; as for `O=C1Cc2ccccc2Sc2c(OCCN3CCCCC3)cccc21`, 794 µM.
`O=C(CCN1C(=O)c2ccccc2C1=O)Nc1nc2ccccc2s1` had a Ki on Adenosine receptor A2a of 5.01 µM.
In experiment [1], `Cc1ccc(C)c(OCC(O)CNC2CCCC2)c1` (configuration not stated) had an inhibition constant (Ki) of 2 µM.
Take `Cc1cc(NC(=O)CSc2nc3ccccc3c3nc4ccccc4n23)n[nH]1`: the inhibition constant (Ki) on Adenosine receptor A2a was 0.631 µM.
The same measure, in the same setting: as for `CCOC(=O)c1nc[nH]c1/N=N/c1c(O)ccc2ccccc12`, the figure is 1.26 µM; as for `Cc1n[nH]c(C)c1S(=O)(=O)N1CCC(C(=O)Nc2nc3c(C)cccc3s2)CC1`, 1 µM.
Consider `Nc1ccc(C(=O)Nc2ccc(O)c(-c3nc4ccccc4[nH]3)c2)cc1`, for which the affinity at Adenosine receptor A2a, expressed as Ki, was 1.58 µM.
Still for that read-out and setting: the figure for `Cc1cccc2sc(NC(=O)CNS(=O)(=O)c3cccs3)nc12` is 1.58 µM.
On the same count and under the same terms, as for `N/C(=N\C(=O)CN1C(=O)C2CCCCC2C1=O)Nc1nc2ccccc2s1` (configuration not stated), the figure is 5.01 µM; as for `CC1=C(C(=O)Nc2nc3ccccc3s2)C(c2ccco2)C(C#N)=C(SCC(N)=O)N1` (configuration not stated), 6.31 µM; as for `Cc1ccc2[nH]c3nc(SCC(=O)Nc4ncc(C)s4)nnc3c2c1`, 3.98 µM.
Same read-out and setting: as for `Cc1nc2[nH]c3ccccc3n2c(=O)c1CCOC(=O)C1CCCCC1`, the figure is 2.51 µM.
`CC1CCN(C(=O)c2ccc3c(=O)[nH]c4c(-c5ccccc5)nnn4c3c2)CC1` had an inhibition constant Ki at Adenosine receptor A2a of 2.51 µM.
On the same count and under the same terms, the figure for `COCC1=CC(O)N=C(Nc2nc(C)c3ccccc3n2)N1` (configuration not stated) is 0.631 µM; for `N#C/C(=N\Nc1ccc(S(N)(=O)=O)cc1)c1nc2ccccc2[nH]1` it is 5.01 µM; for `O=C1c2ccccc2C(=O)c2cc(OCC(O)CN3CCCCC3)ccc21` (configuration not stated) it is 5.01 µM.
Compound `Cc1ccc(C(C)C)c(OCC(O)CN2CCCCC2)c1` (configuration not stated) had a Ki in experiment [1] of 0.794 µM.
In experiment [1], `Cc1nc2ccc(O)c(CN(C)C)c2[nH]1` had a Ki of 25.1 µM.
On to `O=C(Nc1nc2ccc(-c3nc4ccccc4[nH]3)cc2s1)C1CCCCC1`, for which, in experiment [2], the midpoint of the response, the EC50, lay at 20 µM.
For `CC(=O)N1CCc2cc(Br)cc(S(=O)(=O)N3CCC(O)(c4cccc(C(F)(F)F)c4)CC3)c21`, in experiment [2], the 50% effective concentration (EC50) (usually the concentration needed to bring the measured effect to its halfway point) was 31.6 µM.
On the same count and under the same terms, as for `Cc1ccc(S(=O)(=O)Nc2nc3n(n2)C(c2ccccc2)C=C(c2ccccc2)N3)cc1` (configuration not stated), the figure is 50.1 µM.
The compound `CCCc1nn(C)c2c(=O)[nH]c(-c3cc(S(=O)(=O)N4CCN(C)CC4)ccc3OCC)nc12` [SILDENAFIL] showed a Ki at Adenosine receptor A2a of 0.2 µM.

(Values after ChEMBL document CHEMBL2069177, “A prospective cross-screening study on G-protein-coupled receptors: lessons learned in virtual compound library design” (J Med Chem, 2012).)
